The values that follow come from ChEMBL document CHEMBL4715695, “Adamantyl-tethered-biphenylic compounds induce apoptosis in cancer cells by targeting Bcl homologs” (Bioorg Med Chem Lett, 2016).

SMILES strings stand for the structures. Calls of active or inactive are those of the source. The rule behind the calls is not given here.

In one series the test system is L02. The experiment in a line: Cytotoxicity against human L02 cells assessed as reduction in cell viability measured upto 72 hrs by MTT assay. As to conditions: l02, 72 h. The series is classed as cell-based.
The test system of series [1] is HepG2. The experiment in a line: Cytotoxicity against human HepG2 cells assessed as reduction in cell viability measured upto 72 hrs by MTT assay. The series is classed as functional, cell-based. The conditions noted are these: for IC50: HepG2, 72 h. The method, boiled down: (§1)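 HCC cells plated at 2.5 × 10^4/mL in triplicate and exposed to a range of compound concentrations. Proliferation was read by MTT at 24, 48 and 72 h.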

The subject of a further series is Huh-7. The experiment in a line: Cytotoxicity against human HuH-7 cells assessed as reduction in cell viability measured upto 72 hrs by MTT assay. The format is functional, cell-based. The conditions noted are these: dose 10-50 µM, time hrs <=72. The method, boiled down:
as §1

The subject of a further series is Hep 3B2. The experiment in a line: Cytotoxicity against human Hep3B cells assessed as reduction in cell viability measured upto 72 hrs by MTT assay. The series is classed as functional, cell-based. As to conditions: dose 10-50 µM, time hrs <=72. The method, boiled down:
as §1

For series [2], the system named is HepG2. The experiment in a line: Induction of apoptosis in human HepG2 cells assessed as decrease in survivin measured upto 48 hrs by Western blot analysis. The conditions noted are these: time hrs <=48. The series is classed as functional, cell-based. The method, boiled down:
(§2)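 Lysates of compound-treated HepG2 cells were immunoblotted for procaspase-3, PARP, survivin and cyclin D1. Full-length PARP is 116 kDa; cleavage yields 85 and 24 kDa fragments.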

Series [3] concerns HepG2. The experiment in a line: Induction of apoptosis in human HepG2 cells assessed as decrease in cyclin-D1 measured upto 48 hrs by Western blot analysis. The conditions noted are these: time hrs <=48. The series is classed as functional, cell-based. The method, boiled down: as §2
The subject of series [4] is HepG2. The experiment in a line: Induction of apoptosis in human HepG2 cells assessed as upregulation of Bcl-xl expression measured upto 48 hrs by Western blot analysis. The format is functional, cell-based. As to conditions: time hrs <=48, in the assay text read “downregulation” for “upregulation”, TDE = time-dependent effect. Put shortly: (§3)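 HepG2 cells were exposed to compound and harvested at 0, 12, 18, 24 and 48 h. Bcl-2 and Bcl-xL levels were detected by western blot, with β-actin as loading control.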

Series [5] concerns HepG2. The experiment in a line: Induction of apoptosis in human HepG2 cells assessed as decrease in full length PARP measured upto 48 hrs by Western blot analysis. The format is functional, cell-based. The conditions noted are these: time hrs <=48, TDE = time-dependent effect. Put shortly:
as §2

For series [6], the system named is MDA-MB-231. The experiment in a line: Induction of apoptosis in human MBA-MB-231 cells assessed as upregulation of Bcl-xl expression measured upto 48 hrs by Western blot analysis. The format is functional, cell-based. As to conditions: time hrs <=48, in the assay text read “downregulation” for “upregulation”. The method, boiled down: (§4)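 Bcl-2 and Bcl-xL levels in MDA-MB-231 cells after compound treatment were assessed by western blot, with β-actin as loading control.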

The test system of series [7] is HepG2. The series can be described thus: Induction of cell cycle arrest in human HepG2 cells assessed as increase in accumulation of SubG1 phase incubated for 48 hrs by propidium iodide staining based flow cytometry analysis. The series is classed as functional. The conditions noted are these: dose 10-40 µM. Put shortly: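 HepG2 cells were treated at 0, 10, 20 and 40 µM for 48 h, then ethanol-fixed and stained with propidium iodide. Cell cycle distribution, including the subG1 fraction, was analysed by flow cytometry.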

The subject of series [8] is MDA-MB-231. The experiment in a line: Induction of apoptosis in human MBA-MB-231 cells assessed as upregulation of Bcl-2 expression measured upto 48 hrs by Western blot analysis. The series is classed as functional, cell-based. The conditions noted are these: time hrs <=48, TDE = time-dependent effect, in the assay text read “downregulation” for “upregulation”. The method, boiled down:
as §4

Series [9] deals with HepG2. The experiment in a line: Induction of apoptosis in human HepG2 cells assessed as increase in pro-caspase 3 activation measured upto 48 hrs by Western blot analysis. The series is classed as functional, cell-based. As to conditions: time hrs <=48, TDE = time-dependent effect. The method, boiled down:
as §2

Series [10] relates to HepG2. The experiment in a line: Induction of apoptosis in human HepG2 cells assessed as increase in PARP cleavage measured upto 48 hrs by Western blot analysis. The series is classed as functional, cell-based. As to conditions: time hrs <=48, TDE = time-dependent effect. The method, boiled down: as §2
Series [11] relates to HepG2. The series can be described thus: Antiproliferative activity in human HepG2 cells transfected with Bcl2 siRNA assessed as reduction in cell growth at 10 to 50 uM incubated for 24 hrs by MTT assay. The format is functional, cell-based. The conditions noted are these: dose 10-50 µM. Put shortly: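 HepG2 cells were transfected with Bcl-2 siRNA, with control siRNA-transfected cells as the comparator. Cells were then exposed to graded compound doses, and proliferation was measured by MTT.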

For series [12], the system named is HepG2. The experiment in a line: Induction of apoptosis in human HepG2 cells assessed as upregulation of Bcl-2 expression measured upto 48 hrs by Western blot analysis. The series is classed as functional, cell-based. As to conditions: time hrs <=48, in the assay text read “downregulation” for “upregulation”, TDE = time-dependent effect. Put shortly:
as §3

With `COc1ccc(-c2ccccc2)cc1C12CC3CC(CC(C3)C1)C2`, in the series with L02, the Activity result was “Non-Toxic”. Moreover, the IC50 with HepG2 [1] is above 50 µM.
Regarding `COc1ccc(-c2ccccc2Cl)cc1C12CC3CC(CC(C3)C1)C2`, in the series on L02, the Activity result is listed as “Toxic”. The IC50 in the series on HepG2 [1] is 21.9 µM.
Regarding `COc1ccc(-c2c(F)cc(F)c(OC)c2F)cc1C12CC3CC(CC(C3)C1)C2`, in the series with L02, the Activity entry is “Non-Toxic”. Also, the IC50 in the series with HepG2 [1] was above 50 µM.
Turning to `COc1ccc(-c2cccc3ccccc23)cc1C12CC3CC(CC(C3)C1)C2`, the Activity entry with L02 was “Non-Toxic”. In addition, the IC50 in the series on HepG2 [1] worked out at 46.2 µM.
Regarding `CC1(C)CCC(c2ccc(Cl)cc2)=C(CN2CCN(c3ccc(C(=O)NS(=O)(=O)c4ccc(N[C@H](CCN5CCOCC5)CSc5ccccc5)c(S(=O)(=O)C(F)(F)F)c4)cc3)CC2)C1`, the Activity result with Huh-7, in the series with HepG2 [1] (time hrs <=72) and in the series with Hep 3B2 was “Dose-dependent effect” throughout.
With `COc1ccc(C2=Cc3ccccc3C2)cc1C12CC3CC(CC(C3)C1)C2`, in the series with L02, the Activity result is “Toxic”. Also, the IC50 in the series on HepG2 [1] was 6.9 µM.
For `COc1ccc(-c2cccc(Cl)c2)cc1C12CC3CC(CC(C3)C1)C2`, the Activity entry in the series on L02 was “Non-Toxic”.
On to `COc1ccc(-c2ccccc2F)cc1C12CC3CC(CC(C3)C1)C2`, for which the Activity entry in the series on L02 is recorded as “Non-Toxic”. Besides, the IC50 in the series with HepG2 [1] is above 50 µM.
Take `COc1ccc(-c2ccccc2C#N)cc1C12CC3CC(CC(C3)C1)C2`: in the series with L02, the Activity result was “Non-Toxic”. The IC50 in the series with HepG2 [1] is above 50 µM.
In the case of `COc1cccc(-c2ccc(OC)c(C34CC5CC(CC(C5)C3)C4)c2)c1`, the Activity result in the series on L02 is given as “Non-Toxic”. In the series with HepG2 [1], the concentration for half-maximal inhibition (IC50) is above 50 µM.
`COc1ccc(-c2ccc(C(F)(F)F)cc2)cc1C12CC3CC(CC(C3)C1)C2`: the Activity entry in the series with L02 was “Non-Toxic”. Moreover, the IC50 in the series with HepG2 [1] was above 50 µM.
With `COc1ccc(-c2cccc(O)c2)cc1C12CC3CC(CC(C3)C1)C2`, the result in the series with HepG2 [2], with HepG2 [3] and with MDA-MB-231 [6] was Active. Besides, the Activity entry with HepG2 [4] is “Tde”; in the series with HepG2 [5] it was “Tde”; in the series with L02, “Non-Toxic”; in the series on HepG2 [7] it was “Dose-dependent effect”; in the series on MDA-MB-231 [8] it was “Tde”; in the series with HepG2 [9], “Tde”. Moreover, the Activity result in the series on HepG2 [10] and with HepG2 [12] was “Tde” each time. Further, in the series on HepG2 [11], the inhibition entry was “inactive”. In addition, in the series on HepG2 [1], the IC50 was 26.1 µM.
On to `COc1ccc(-c2ccc(C(=O)N3CCCCC3)cc2)cc1C12CC3CC(CC(C3)C1)C2`, for which the Activity entry with L02 is on record as “Non-Toxic”. The IC50 in the series with HepG2 [1] was above 50 µM.
The matching figures for `COc1ccc(-c2ccccc2C)cc1C12CC3CC(CC(C3)C1)C2`: “Non-Toxic” and 49.1 µM.
On to `COc1ccc(-c2ccc(Cl)c(C(F)(F)F)c2)cc1C12CC3CC(CC(C3)C1)C2`, for which the Activity result in the series on L02 is “Non-Toxic”. Further, the IC50 with HepG2 [1] was above 50 µM.
